Measurements as given in ChEMBL document CHEMBL4765346, “Inhibitor design to target a unique feature in the folate pocket of Staphylococcus aureus dihydrofolate reductase” (Eur J Med Chem, 2020).
Values after ≈ are worked out from the molar mass of the structure shown. Active and inactive are the calls of the source. The rule behind the calls is not given here.

Key:
Staphylococcus aureus [1] = assay: Antibacterial activity against Staphylococcus aureus ATCC 29213 assessed as inhibition of bacterial growth incubated for 18 hrs by spectrophotometric method; type: functional
In short: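 Racemic compounds tested against standardized S. aureus strain 29213 cultures following CLSI procedure; MIC recorded; n = 2 independent assays, each with duplicate technical replicates.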

Staphylococcus aureus [2] = assay: (§1) Inhibition of recombinant Staphylococcus aureus DHFR expressed in Escherichia coli BL21 (DE3) using dihydrofolate as substrate and NADPH as cofactor incubated for 2.8 mins
In short: (§2)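 Recombinant S. aureus DHFR expressed in E. coli BL21 (DE3). Reaction reconstituted with NADPH and varied inhibitor concentrations (racemates, diluted from 10 mM DMSO stock), started by adding dihydrofolate. Run at 30 °C, rate followed 2.8 min over linear range. 50% activity point from 4-parameter fit of rate vs concentration. IC50 converted to Ki by Cheng-Prusoff using previously measured KM. n ≥ 3 independent assays, duplicate technical replicates.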

[3] = as §1; in short: as §2

SMILES	MIC (Staphylococcus aureus [1]) [µg/mL]	inhibition (Staphylococcus aureus [2])	Ki [3] [nM]
COc1cc(Cc2cnc(N)nc2N)cc(/C=C/C(=O)N2N=Cc3ccccc3C2c2ccc(C)cc2)c1OC (configuration not stated)	0.046 (≈ 0.086 µM)	inactive	
COc1cc(Cc2cnc(N)nc2N)cc(/C=C/C(=O)N2N=Cc3ccccc3C2C2CCCCC2)c1OC (configuration not stated)		Active	
COc1cc(Cc2cnc(N)nc2N)cc(/C=C/C(=O)N2N=Cc3ccccc3C2c2ccccc2)c1OC (configuration not stated)		Active	
CCCC1c2ccccc2C=NN1C(=O)/C=C/c1cc(Cc2cnc(N)nc2N)cc(OC)c1OC (configuration not stated)	0.0625 (≈ 0.128 µM)		1.2
CCCC1c2cc(OC)c(OC)cc2C=NN1C(=O)/C=C/c1cc(Cc2cnc(N)nc2N)cc(OC)c1OC (racemic)	1 (≈ 1.83 µM)		1.1
COc1ccc(CC2c3ccccc3C=NN2C(=O)/C=C/c2cc(Cc3cnc(N)nc3N)cc(OC)c2OC)cc1 (configuration not stated)			1.2
CCCC1c2cc(C)c(C)cc2C=NN1C(=O)/C=C/c1cc(Cc2cnc(N)nc2N)cc(OC)c1OC (racemic)	0.5 (≈ 0.972 µM)		1.2
COc1cc2c(cc1OC)C(C1CC1)N(C(=O)/C=C/c1cc(Cc3cnc(N)nc3N)cc(OC)c1OC)N=C2 (racemic)	1 (≈ 1.84 µM)		0.7
COc1cc(Cc2cnc(N)nc2N)cc(/C=C/C(=O)N2N=Cc3ccccc3C2c2cc(C)cc(C)c2)c1OC (configuration not stated)		inactive	

Now from value to compound, other results behind:

MIC (Staphylococcus aureus [1]) [µg/mL]	inhibition (Staphylococcus aureus [2])	SMILES	Ki [3] [nM]
0.25 (≈ 0.456 µM)		COc1cc(Cc2cnc(N)nc2N)cc(/C=C/C(=O)N2N=Cc3ccccc3C2Cc2ccc(C)cc2)c1OC (configuration not stated)	2.3
	inactive	CCC(CC)C1c2ccccc2C=NN1C(=O)/C=C/c1cc(Cc2cnc(N)nc2N)cc(OC)c1OC (configuration not stated)	
0.188 (≈ 0.385 µM)	Active	COc1cc(Cc2cnc(N)nc2N)cc(/C=C/C(=O)N2N=Cc3ccccc3C2C(C)C)c1OC (configuration not stated)	
	Active	COc1cc(Cc2cnc(N)nc2N)cc(/C=C/C(=O)N2N=Cc3ccccc3C2C=C(C)C)c1OC (configuration not stated)	
	Active	COc1cc(Cc2cnc(N)nc2N)cc(/C=C/C(=O)N2N=Cc3ccccc3C2CCC(F)(F)F)c1OC (configuration not stated)	
	Active	COc1cc(Cc2cnc(N)nc2N)cc(/C=C/C(=O)N2N=Cc3ccccc3C2CC(C)C)c1OC (configuration not stated)	
